Active and inactive are the calls of the source. The rule behind the calls is not given here.
Legend:
[1] = molecular target: T1, Tyrosine-protein phosphatase non-receptor type 1 (Homo sapiens) (UniProt P18031); experiment: Inhibition of protein tyrosine phosphatase-1B at 10 uM incubated for 10 mins using pNPP substrate by modified Goldstein method; set-up: Activity: scale not given: the % may be the effect or the level left
T1 sequence (whole entry): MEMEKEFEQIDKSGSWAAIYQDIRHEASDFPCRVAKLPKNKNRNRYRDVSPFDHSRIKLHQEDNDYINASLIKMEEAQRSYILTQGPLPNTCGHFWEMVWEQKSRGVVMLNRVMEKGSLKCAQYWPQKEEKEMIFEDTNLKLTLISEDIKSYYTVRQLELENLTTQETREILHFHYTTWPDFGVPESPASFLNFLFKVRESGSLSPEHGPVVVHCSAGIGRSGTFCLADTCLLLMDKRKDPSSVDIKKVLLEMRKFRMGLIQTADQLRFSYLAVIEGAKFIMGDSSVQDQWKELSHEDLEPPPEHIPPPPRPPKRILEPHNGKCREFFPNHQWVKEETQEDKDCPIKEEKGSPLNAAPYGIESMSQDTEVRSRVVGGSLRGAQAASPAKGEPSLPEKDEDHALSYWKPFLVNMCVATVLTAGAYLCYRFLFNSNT
Procedure, shortened: (§1)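 PTP-1B: compound preincubated 10 min with enzyme, with or without 0.01% Triton X-100. Then 10 mM pNPP in 50 mM HEPES pH 7.0 with 1 mM DTT and 2 mM EDTA, 30 min at 37 °C. Stopped with 0.1 N NaOH; absorbance read at 410 nm. p-Nitrophenolate calculated using ε 1.78 × 10⁴ M⁻¹cm⁻¹. Sodium orthovanadate used as reference.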

[2] = test system: Rattus norvegicus; experiment: Antihyperglycemic activity against sucrose challenged streptozotocin-induced diabetic Sprague-Dawley albino rat assessed as reduction in blood glucose level at 100 mg/kg, po administered 30 mins before sucrose challenge measured after 24 hrs; assay type: functional
Procedure, shortened: (§2)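 Male Sprague Dawley rats, 160 ± 20 g, fasted overnight, given streptozotocin 60 mg/kg ip in 100 mM citrate pH 4.5. Rats with glucose 144–270 mg/dl at 48 h count as diabetic, 5–6 per group. Dosed 100 mg/kg orally in 1.0% gum acacia. Sucrose 2.5 g/kg given 30 min later. Glucose read at 30–300 min and 24 h. Non-responders excluded.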

[3] = test system: Rattus norvegicus; experiment: Antihyperglycemic activity against sucrose challenged streptozotocin-induced diabetic Sprague-Dawley albino rat assessed as reduction in blood glucose level at 100 mg/kg, po administered 30 mins before sucrose challenge measured after 5 hrs; assay type: functional; procedure, shortened: as §2
[4] = test system: Rattus norvegicus; experiment: Antihyperglycemic activity in Charles Foster/Wistar albino rat assessed as reduction in blood glucose level at 100 mg/kg, po administered 30 mins before sucrose challenge; assay type: functional
Procedure, shortened: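 Male Charles Foster/Wistar rats, 160 ± 20 g, fasted 16 h; animals with glucose 60–80 mg/dl used, 5–6 per group. Given 100 mg/kg orally as suspension in 1.0% gum acacia (controls vehicle alone). Sucrose 10.0 g/kg orally 30 min later. Glucometer readings at 30, 60, 90, 120 min. Percent activity derived from AUC of treated versus control groups.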

[5] = molecular target: T2, Tyrosine-protein phosphatase non-receptor type 1 (Homo sapiens, UniProt P18031); experiment: Inhibition of protein tyrosine phosphatase-1B at 10 uM incubated for 10 mins using pNPP substrate in absence of Triton X-100 by modified Goldstein method; procedure, shortened: as §1
T2 sequence (P18031 whole entry): T1 sequence (whole entry)

[6] = molecular target: T2, Tyrosine-protein phosphatase non-receptor type 1; experiment: Inhibition of protein tyrosine phosphatase-1B at 10 uM incubated for 10 mins using pNPP substrate in presence of 0.01% Triton X-100 by modified Goldstein method; procedure, shortened: as §1
[7] = species on record: Mus musculus; experiment: Antihyperglycemic activity in C57BL/Ks db/db mouse assessed as reduction in blood glucose level measured after 3 days relative to control; assay type: functional
[8] = test system: Mus musculus; experiment: Antidyslipidemic activity in C57BL/Ks db/db mouse assessed as reduction in plasma cholesterol level at 100 mg/kg, po; assay type: functional
Procedure, shortened: (§3)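 db/db mice (C57BL/KsBom, 12–18 weeks, 5 male and 5 female) dosed orally at 100 mg/kg in 1.0% gum acacia. Blood collected on day 8 for serum lipids. Mean ± SD, n = 5, against vehicle-treated db/db controls; Dunnett's test.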

[9] = test system: Mus musculus; experiment: Antihyperglycemic activity in C57BL/Ks db/db mouse assessed as reduction in blood glucose level at 100 mg/kg, po measured 10 days post dose by postprandial glucose tolerance test; assay type: functional; conditions: 240 h, in the assay text read “oral glucose tolerance test” for “postprandial glucose tolerance test”
Procedure, shortened: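 db/db mice (C57BL/KsBom, 12–18 weeks, 40–50 g) given 100 mg/kg orally, vehicle 1.0% gum acacia. Day 10 OGTT after overnight fast: glucose at −30 min and drug given, then glucose at 0 min. Glucose 3 g/kg given, with readings at 30, 60, 90 and 120 min.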

[10] = test system: Rattus norvegicus; experiment: Antihyperglycemic activity against sucrose challenged streptozotocin-induced diabetic Sprague-Dawley albino rat assessed as reduction in blood glucose level at 7.5 mg/kg, po administered 30 mins before sucrose challenge; assay type: functional
Procedure, shortened: (§4)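 Streptozotocin-diabetic Sprague Dawley rats: streptozotocin 60 mg/kg ip in citrate pH 4.5; rats at 144–270 mg/dl after 48 h used. Oral doses of 7.5–100 mg/kg in 1.0% gum acacia, then sucrose 2.5 g/kg. Glucose measured at 30, 60, 90, 120, 180, 240, 300 and 1440 min. ED50 taken from dose response. Mean ± SD, n = 5; Dunnett's test.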

[11] = test system: Rattus norvegicus; experiment: Antihyperglycemic activity against sucrose challenged streptozotocin-induced diabetic Sprague-Dawley albino rat assessed as reduction in blood glucose level at 25 mg/kg, po administered 30 mins before sucrose challenge; assay type: functional; procedure, shortened: as §4
[12] = molecular target: Dipeptidyl peptidase 4 (Homo sapiens) (UniProt P27487); experiment: Inhibition of DPP4 assessed as rate of substrate cleavage using Gly-Pro-AMC substrate by spectrofluorometry
Chain of Dipeptidyl peptidase 4 (Homo sapiens) (P27487 whole entry, looked up): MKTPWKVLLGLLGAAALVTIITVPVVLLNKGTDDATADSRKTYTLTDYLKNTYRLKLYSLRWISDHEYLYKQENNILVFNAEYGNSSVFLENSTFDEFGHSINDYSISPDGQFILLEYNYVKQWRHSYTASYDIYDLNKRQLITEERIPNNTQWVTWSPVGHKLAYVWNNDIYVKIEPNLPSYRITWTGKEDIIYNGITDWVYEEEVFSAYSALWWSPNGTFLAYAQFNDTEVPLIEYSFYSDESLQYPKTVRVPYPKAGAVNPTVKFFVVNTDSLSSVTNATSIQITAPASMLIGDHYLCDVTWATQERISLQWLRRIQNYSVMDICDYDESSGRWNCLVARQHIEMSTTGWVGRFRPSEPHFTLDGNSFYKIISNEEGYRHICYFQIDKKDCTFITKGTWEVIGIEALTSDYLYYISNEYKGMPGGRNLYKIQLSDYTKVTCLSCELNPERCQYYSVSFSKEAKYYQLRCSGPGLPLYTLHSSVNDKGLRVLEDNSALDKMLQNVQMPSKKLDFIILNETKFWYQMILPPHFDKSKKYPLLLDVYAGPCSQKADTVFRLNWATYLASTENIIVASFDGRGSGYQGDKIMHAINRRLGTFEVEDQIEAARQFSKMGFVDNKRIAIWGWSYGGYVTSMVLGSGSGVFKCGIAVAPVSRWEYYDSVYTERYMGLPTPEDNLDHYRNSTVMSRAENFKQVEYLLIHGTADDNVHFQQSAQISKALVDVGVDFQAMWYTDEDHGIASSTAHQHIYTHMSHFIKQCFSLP
Procedure, shortened: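 DPP-IV activity read by fluorescence at 37 °C, excitation 355 nm and emission 460 nm. Initial rate calculated over the first 15 min as increase in fluorescence intensity.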

[13] = test system: Mus musculus; experiment: Antidyslipidemic activity in C57BL/Ks db/db mouse assessed as reduction in plasma triglyceride level at 100 mg/kg, po; assay type: functional; procedure, shortened: as §3
[14] = test system: Rattus norvegicus; experiment: Antihyperglycemic activity against sucrose challenged streptozotocin-induced diabetic Sprague-Dawley albino rat assessed as reduction in blood glucose level administered orally 30 mins before sucrose challenge; assay type: functional; conditions: po; procedure, shortened: as §4
[15] = test system: Rattus norvegicus; experiment: Antihyperglycemic activity against sucrose challenged streptozotocin-induced diabetic Sprague-Dawley albino rat assessed as reduction in blood glucose level at 15 mg/kg, po administered 30 mins before sucrose challenge; assay type: functional; procedure, shortened: as §4
[16] = test system: Mus musculus; experiment: Antihyperglycemic activity in C57BL/Ks db/db mouse assessed as reduction in blood glucose level at 100 mg/kg, po measured 6 days post dose by postprandial glucose tolerance test; assay type: functional; conditions: 144 h
Procedure, shortened: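 C57BL/KsBom-db mice, 12–18 weeks, 40–50 g, 5 male and 5 female, at 23 °C with 12/12 h light cycle. Treated orally at 100 mg/kg, vehicle 1.0% gum acacia. Day 6 postprandial test: glucose at −0.5 h and 0 h, then at 1, 2, 3, 4 and 6 h after dosing.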

[17] = test system: Rattus norvegicus; experiment: Antihyperglycemic activity against sucrose challenged streptozotocin-induced diabetic Sprague-Dawley albino rat assessed as reduction in blood glucose level at 100 mg/kg, po administered 30 mins before sucrose challenge; assay type: functional; procedure, shortened: as §2
[18] = test system: Rattus norvegicus; experiment: Antihyperglycemic activity against sucrose challenged streptozotocin-induced diabetic Sprague-Dawley albino rat assessed as reduction in blood glucose level at 50 mg/kg, po administered 30 mins before sucrose challenge; assay type: functional; procedure, shortened: as §4
[19] = test system: Mus musculus; experiment: Antidyslipidemic activity in C57BL/Ks db/db mouse assessed as plasma HDL-cholesterol level at 100 mg/kg, po; assay type: functional; procedure, shortened: as §3

Compound	inhibition [1] [%]	inhibition in vivo at 100 mg/kg [2] [%]	inhibition in vivo at 100 mg/kg [3] [%]	inhibition in vivo at 100 mg/kg [4] [%]	IC50 [5] [µM]	IC50 [6] [µM]	further results
CCN(CC)CCCOc1cc(OC)ccc1-c1cc(-c2ccccc2)no1	21.8	9.2	7.8	14.3	28	28.2	
COc1ccc(-c2cc(-c3ccccc3)no2)c(O)c1	21.8			9.8	27.5	27.6	
COc1ccc(-c2cc(-c3ccccc3)no2)c(OCC(=O)O)c1				11.7	9.1	9.3	Activity [1]: 75.2%
COc1ccc(Cl)cc1C(=O)NCCc1ccc(S(=O)(=O)NC(=O)NC2CCCCC2)cc1 [GLYBURIDE]			32.8	33.9			inhibition (INH) [7]: 13.6%
CCN(CC)CCOc1cc(OC)ccc1-c1cc(-c2ccccc2)no1	94.7	25.7	26.9	29.9	2.97	2.9	inhibition in vivo at 100 mg/kg [8]: -14.5%; inhibition in vivo at 100 mg/kg [9]: 21.5%; inhibition in vivo at 7.5 mg/kg [10]: 10.3%; inhibition (INH) [7]: 21%; inhibition in vivo at 25 mg/kg [11]: 19.5%; inhibition [12]: inactive; inhibition in vivo at 100 mg/kg [13]: -12%; ED50 [14]: 45.3 mg/kg; inhibition in vivo at 15 mg/kg [15]: 15.5%; inhibition in vivo at 100 mg/kg [16]: 22.6%; inhibition in vivo at 100 mg/kg [17]: 25.4%; inhibition in vivo at 50 mg/kg [18]: 21.7%; Activity [19]: 3.9%
COc1ccc(-c2cc(-c3ccccc3)no2)c(OCCCCl)c1	9			9.24	56.8	56.9	
Cc1ccc(S(=O)(=O)NC(=O)NN2CC3CCCC3C2)cc1 (stereo unspecified) [GLICLAZIDE]			27.7	44.8			inhibition (INH) [7]: 17.4%
COc1ccc(-c2cc(-c3ccccc3)no2)c(OCCCN2CCCC2)c1	82.7	11.2	13.4	21.2	3.5	3.46	inhibition [12]: inactive
CCCCN(C)CCCOc1cc(OC)ccc1-c1cc(-c2ccccc2)no1	14.4	14.2	12.6	15	37.3	37.5	
CN(C)C(=N)NC(=N)N [METFORMIN]		20.2		12.9			inhibition (INH) [7]: 11.2%
COc1ccc(-c2cc(-c3ccccc3)no2)c(OCCN(C(C)C)C(C)C)c1	89.4	9.7	11.4	21.7	5.5	5.44	inhibition [12]: inactive
COc1ccc(-c2cc(-c3ccccc3)no2)c(OCCN2CCOCC2)c1	82.9			2.8	2.5	2.61	
COc1ccc(-c2cc(-c3ccccc3)no2)c(OCC2CO2)c1 (stereo unspecified)				10.7	31.1	31.3	Activity [1]: 11.8%
COc1ccc(-c2cc(-c3ccccc3)no2)c(OCC(O)CN2CCCC2)c1 (stereo unspecified)		17.6	18.5	26.8	3.4	4.2	inhibition in vivo at 100 mg/kg [8]: -9.8%; inhibition in vivo at 100 mg/kg [9]: 15.5%; Activity [1]: 86.2%; inhibition in vivo at 7.5 mg/kg [10]: 8.4%; inhibition (INH) [7]: 15.7%; inhibition in vivo at 25 mg/kg [11]: 13.8%; inhibition [12]: inactive; inhibition in vivo at 100 mg/kg [13]: -8.5%; ED50 [14]: 80.2 mg/kg; inhibition in vivo at 15 mg/kg [15]: 11.6%; inhibition in vivo at 100 mg/kg [16]: 15.9%; inhibition in vivo at 100 mg/kg [17]: 18.5%; inhibition in vivo at 50 mg/kg [18]: 17.9%; Activity [19]: 1.8%
CCOC(=O)COc1cc(OC)ccc1-c1cc(-c2ccccc2)no1	79.3			10.4	5.25	5.35	
CCOC(=O)CCCOc1cc(OC)ccc1-c1cc(-c2ccccc2)no1	20.1			4.6	26.7	26.7	
COc1ccc(-c2cc(-c3ccccc3)no2)c(OCCCN(C)C)c1	22.3			11.8	25.3	25.3	
COc1ccc(-c2cc(-c3ccccc3)no2)c(OCC(O)CN2CCCCC2)c1 (stereo unspecified)		16.8	15.8	17	6.8	3.31	Activity [1]: 85.9%
COc1ccc(-c2cc(-c3ccccc3)no2)c(OCCCC(=O)O)c1		14.2	14.9	14.2	22.3	22.4	Activity [1]: 24.4%
COc1ccc(-c2cc(-c3ccccc3)no2)c(OCCN(C)C)c1	33.5	15.9	15.3	16.8	24.2	24.3	
COc1ccc(-c2cc(-c3ccccc3)no2)c(OCCCN2CCCCC2)c1	89.5	15	14.7	20.8	4.4	4.42	inhibition [12]: inactive
CCN(CC)CC(O)COc1cc(OC)ccc1-c1cc(-c2ccccc2)no1 (stereo unspecified)		11.4	11.6	13.8	4.3	6.89	Activity [1]: 82.8%

Reference: ChEMBL document CHEMBL1781977, “Design and synthesis of 3,5-diarylisoxazole derivatives as novel class of anti-hyperglycemic and lipid lowering agents” (Bioorg Med Chem, 2009)
